Screening data (PubChem BioAssay)
DNMT1 inh: blocks human DNA methyltransferase DNMT1 | P26358 | DNMT1 molecular beacon, Hinp1I cleavage, fluorescence | inhibition (reported as % activation of signal), % at 10 µM | 0.83% of 360,000 active; in the data active = inhibition above about 50%
STEP inh: inhibitors of human striatal-enriched phosphatase STEP; P54829; recombinant STEP, OMFP fluorogenic substrate, fluorescence; inhibition, % at 20 µM; 0.25% of 360,000 active;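 active = inhibition at 20 µM, scaled per plate between control wells, above about 37%, limit read from the data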;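 note: 0% = DMSO with enzyme and substrate and 100% = substrate only without enzyme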
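Material: STEP (striatal-enriched tyrosine phosphatase) enzyme, cell-free; Compound dosing: 20 µM single dose in 1% DMSO; Technique: fluorescence read at 480 nm ex / 540 nm em; Times: reaction 20 min, ambient temperature; Medium: 50 mM Bis-Tris pH 6.0 with 2.5 mM DTT and 0.005% Tween 20; Also added: OMFP at 25 µM.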
Scp1 inh: Scp-1 (human) phosphatase inhibition | inhibition, % at 20 µM | Recombinant Scp1, phosphopeptide, malachite green phosphate absorbance | 0.88% of 340,000 active | AID 493091;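 active = inhibition above about 50% at 20 µM, limit read from the data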;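 note: plate controls were DMSO wells with enzyme for no effect and wells lacking enzyme for full effect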
Target sequence (Q9GZU7 76-261 limits assumed): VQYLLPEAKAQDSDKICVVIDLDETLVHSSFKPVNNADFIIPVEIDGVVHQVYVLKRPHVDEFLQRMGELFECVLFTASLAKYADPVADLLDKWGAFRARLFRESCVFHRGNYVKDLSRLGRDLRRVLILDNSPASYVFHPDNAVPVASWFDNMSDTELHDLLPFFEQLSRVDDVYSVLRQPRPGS
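Test system – truncated SCP-1 phosphatase (76-261aa) · Reagent – Phosphorylated 17-residue peptide substrate · Incubation – 45 min room-temperature reaction, 5 min colour, 30 min stabiliser · Detection – colorimetric phosphate reagent with accelerator and stabiliser, absorbance at 630 nm · Measure – % inhibition at 20 µM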
SUMO1 PPI mod: SUMO1-SIM interaction modulation; P63165; inhibition, % at 20 µM; SUMO1 binding to a labelled peptide, TR-FRET, 1 h; 0.33% of 360,000 active; in the data active = inhibition above about 37%
Target sequence (P63165 whole entry, looked up): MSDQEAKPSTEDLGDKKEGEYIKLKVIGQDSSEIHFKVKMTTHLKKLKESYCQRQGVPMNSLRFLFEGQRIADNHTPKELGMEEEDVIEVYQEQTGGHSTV
LMPTP block: blocks human LMPTP phosphatase | P24666 | recombinant LMPTP-A, OMFP fluorogenic substrate, fluorescence intensity | inhibition, % at 20 µM | 0.22% of 360,000 active | AID 651560;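 active = compounds that cut the enzyme signal by at least half of the control window in the single-dose screen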;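 note: plate controls were DMSO wells with enzyme plus substrate for no effect and substrate without enzyme for full effect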
Target sequence (P24666 whole entry, looked up): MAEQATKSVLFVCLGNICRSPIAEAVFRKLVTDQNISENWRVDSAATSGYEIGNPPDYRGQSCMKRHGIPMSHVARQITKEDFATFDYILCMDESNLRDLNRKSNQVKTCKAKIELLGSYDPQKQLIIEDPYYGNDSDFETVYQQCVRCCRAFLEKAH
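test system = LMPTP-A | amount = 0.625 nM LMPTP-A final | reagent = fluorogenic phosphatase substrate OMFP at 400 µM final | incubation = 50 min at room temperature | benchmarks = no-enzyme low control, uninhibited high control | medium = Bis-Tris pH 6.0, DTT, detergent | signal = fluorescence intensity of OMFP turnover product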
* hit, by the source's call; / = not tested or not shown; + = active, no number; ! = repeats disagree. Compounds with a hit are over-represented: about 1.7% of the library has one in this group of screens.

SMILES	DNMT1 inh	STEP inh	Scp1 inh	SUMO1 PPI mod	LMPTP block
COc1cc(OC)cc(C(=O)N[C@H](C(=O)NCc2ccccc2)C(C)C)c1	-13.0	-5.1	4.2	6.6	-2.0
CC(C)CCN1C(=O)c2cccc3c(N)ccc(c23)C1=O	122.4*	-113.9	-6.6	-90.4	-5.1
CCN(CC)c1ccc2c(-c3ccc(S(=O)(=O)O)cc3S(=O)(=O)[O-])c3ccc(=[N+](CC)CC)cc-3oc2c1	14.0	16.3	76.7*	13.5	14.8
CC(Sc1ncn[nH]1)C(=O)c1c(N)n(C)c(=O)n(C)c1=O (stereo unspecified)	3.5	-2.4	2.6	36.2	-0.6
Cc1ccc(CCN2CC(C(=O)NCCN3CCOCC3)CC2=O)cc1 (stereo unspecified)	/	/	-0.3	/	/
Oc1ccc(NCc2ccc(OCc3ccccc3)cc2)cc1	-6.5	3.6	-10.1	8.5	12.8
CC(=O)NCCc1ccc(C(=O)COC(=O)C2CCCCC2)cc1	6.3	-3.2	-2.8	11.4	-1.9
Cc1cccc(N2C(=O)c3cccc4c(N)ccc(c34)C2=O)c1	75.3*	-114.7	0.5	-107.3	-8.4
Oc1ccc(C=NNC(=S)Nc2ccc(F)cc2)c(O)c1	-5.3	-5.0	-10.5	53.2*	1.0
Cc1ccc(NC(=O)CN(C)S(=O)(=O)c2ccc3c(c2)n(C)c(=O)c(=O)n3C)c(C)c1	-0.6	0.7	0.6	4.5	-2.0
CS(=O)(=O)c1ccc2c(c1)sc1nc(=O)c(/C=C3/C=CC(=O)C(O)=C3)c(N)n12	10.8	12.4	70.7*	-2.6	29.6
CCOc1cc(CNc2ccc(O)cc2)ccc1OCc1ccc(Cl)cc1Cl	79.9*	16.0	-1.9	51.8*	22.4
CCCCNc1c2c3c(cccc3n(C)c1=O)C(=O)c1ccccc1-2	192.1*	-210.4	-8.4	-56.6	-5.7
C=CCn1c(SCC(=O)NCc2ccc3c(c2)OCO3)nc2scc(-c3ccccc3)c2c1=O	1.3	2.4	-9.7	-2.0	2.4
Cc1[nH]c2ccccc2c1C(=O)C(C)OC(=O)C1CCC1 (stereo unspecified)	-3.6	-0.5	-4.2	8.4	-0.1
COc1ccc(C(CNC(=O)COc2ccccc2C)N2CCCCC2)cc1 (stereo unspecified)	0.4	0.0	1.5	0.0	0.0
COc1ccc(COC[C@H](C)[C@H](O)[C@@H](C)[C@H]2OC(=O)[C@@H]2C)cc1	-1.6	-1.1	-3.8	37.8*	-1.0
CNc1ccc(-c2ccccc2OC)cn1	6.3	-2.8	/	2.0	6.0
O=C(CNC(=O)c1ccccc1)N/N=C/c1ccccc1Cl	-4.7	-0.8	-6.5	48.1*	-1.3
CC1CCCCN1C(=O)CN1C(=O)CSc2ccc(S(=O)(=O)N3CCOCC3)cc21 (stereo unspecified)	-0.2	2.0	-0.9	3.0	-0.6
COCCn1c(SCC(=O)Nc2ccc3[nH]c(=O)[nH]c3c2)nc2ccccc21	-1.9	-2.2	-9.5	6.5	2.0
CCOC(=O)c1sc(NC(=O)c2ccc(OC)cc2)nc1C	0.3	0.2	-1.9	55.3*	1.0
O=C(CN1C(=O)/C(=C/c2ccco2)SC1=S)Nc1ccc(C(=O)O)c(O)c1	94.8*	63.8*	49.9	77.5*	43.3
O=C(O)CN1C(=O)/C(=C\c2cc(Br)ccc2OCc2ccc([N+](=O)[O-])cc2)SC1=S	55.7*	24.3	49.7	25.3	25.6
O=C(NC(=S)Nc1cc([N+](=O)[O-])ccc1O)c1ccc2c(c1)OCO2	-0.4	14.3	-4.8	-6.2	58.3*
SMILES	DNMT1 inh	STEP inh	Scp1 inh	SUMO1 PPI mod	LMPTP block
O=C1c2cccnc2C(=O)N1Cc1ccc(S(=O)(=O)N2CCN(c3ccc(Cl)cc3)CC2)cc1	-1.4	1.7	-11.2	60.2*	2.4
O=C(NCc1ccco1)c1ccc(S(=O)(=O)N2CCCCC2)cc1	2.8	-4.2	3.3	-1.1	-1.7
Cc1cccc(NC(=O)Cn2nnc(-c3ccc(CN4CCCC4)cc3)n2)c1C	0.9	-1.8	-2.2	17.2	1.1
Clc1ccc(NNc2ccnc3cc(Cl)ccc23)cc1	14.1	-3.1	24.3	-0.2	0.8
N=c1c(C(=O)NCc2ccco2)cc2c(=O)n3ccccc3nc2n1Cc1ccc(Cl)cc1	23.3	4.7	16.3	3.6	51.8*
Cc1cc(C=C2C(=O)c3ccccc3C2=O)c(C)n1C	-10.8	-0.6	-5.2	51.5*	2.5
CC(=O)c1ccc(OCc2cn(CC(=O)c3ccc(O)cc3)nn2)cc1	37.1	2.4	-8.0	6.4	-0.4
C=CCn1c(SCC(=O)c2ccc(O)c(O)c2)nnc1-c1cccnc1	10.8	6.9	72.5*	12.8	24.1
O=C1c2ccccc2-c2onc3c(N4CCN(CCO)CC4)cc(N4CCN(C(=O)c5ccco5)CC4)c1c23	-18.9	5.0	5.8	55.8*	11.5
O=C(Nc1ccccc1C(=O)O)c1cccc(NC(=O)c2ccccc2Br)c1	-5.9	-1.1	-2.8	11.6	0.0
Cc1cccc(NC(=O)CN2C(=O)N/C(=C/c3ccc(C)s3)C2=O)c1	1.1	-4.0	5.7	-9.2	-0.2
Cc1ccc(Cn2c(CCNc3nc(-c4ccc(C)cc4)cs3)nc3cc(C(=O)NCCCO)ccc32)cc1	-77.8	-0.8	-3.0	51.9*	2.0
C#CCOc1ccc(/C=C2/C(=O)N(c3cccc(C(=O)O)c3)N=C2C)cc1OC	43.0	7.1	58.1*	34.6	1.6
Cc1cc(C)n(-c2ccc(C(=O)O)cc2)n1	-2.0	0.2	4.0	-4.5	-2.0
CCC(C(=O)NCCc1c[nH]c2ccc(C)cc12)c1ccccc1 (stereo unspecified)	-1.8	1.7	-12.3	4.7	1.2
CCCCCCCCCCCCCCCC[n+]1ccc(C(N)=O)cc1	1.1	9.0	47.3	52.4*	4.8
CCOC(=O)N1CCN(c2cc(NCCC(=O)O)c3c4c(onc24)-c2ccccc2C3=O)CC1	67.2*	-17.1	75.8*	43.6*	9.5
O=C(Nc1nnc([C@@H]2C[C@H](O)[C@@H](CO)O2)s1)NC1CCCCC1	2.8	1.8	/	-2.8	-1.0
CCOc1ccc(NC(=O)c2ccc(CNc3c(N4CCCC4)c(=O)c3=O)cc2)cc1	4.2	0.5	-1.7	44.7*	-1.1
O=c1cc(-c2ccc(O)c(O)c2)oc2c1ccc1ccccc12	0.6	4.3	1.5	75.2*	15.2
Nc1nnnn1/N=C/c1ccccc1O	-2.3	-1.3	-8.9	-13.0	-1.0
CCN(CC)C1=CC2=CC(=C(C#N)C#N)CCC2CC1 (stereo unspecified)	+	-230.7	0.8	17.3	4.0
CC(=O)c1cccc(NC(=O)c2cccc3c(-c4cccc(C(N)=O)c4)coc23)c1	-4.8	1.4	/	49.5*	2.3
COc1ccc(C(O)c2nc(-c3cccs3)cs2)cc1 (stereo unspecified)	0.5	-1.1	/	-10.9	0.1
COc1ccc(C(=O)Nc2nc3cc4c(cc3s2)OCCO4)c(OC)c1	-11.6	-0.2	1.9	47.3*	4.3
